Activity calls are given as the source filed them. No cut-off for these calls is given here.
Legend:
[1] = test system: MDA-MB-231; experiment: Antitumor activity against human MDA-MB-231 cells xenografted in athymic nude mouse assessed as tumor log cell kill at 75 mg/kg, ip qd administered every other day started on day 14 for 5 days followed by compound readministration on day 27; type: functional; conditions: route intraperitoneal
Outline: (§1)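 Female athymic nude mice were implanted sc with an MDA-MB-231T tumour fragment, and tumours were staged to about 125 mg. Drug was given ip in 10% DMSO in saline/Tween 80, with courses starting day 14 and repeated from day 27. There were 8 animals per treated group and 16 controls. Read-outs were body weight, deaths, median tumour mass as T/C, days to a predetermined size as T-C/C, and net log cell kill.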

[2] = test system: MDA-MB-231; experiment: Antitumor activity against human MDA-MB-231 cells xenografted in athymic nude mouse assessed as net tumor log cell kill at 50 mg/kg, ip qd administered on day 14 for 5 days followed by compound readministration on day 27; type: functional; conditions: route intraperitoneal; outline: as §1
[3] = test system: Mus musculus; experiment: Toxicity in athymic nude mouse xenografted in human MDA-MB-231 cells assessed as mortality at 75 mg/kg, ip qd administered every other day started on day 14 for 5 days followed by compound readministration on day 27; type: organism-based; design: dose 75 mg/kg, route intraperitoneal; conditions: in vivo, 120 h; outline: as §1
[4] = test system: Mus musculus; experiment: Toxicity in athymic nude mouse xenografted in human MDA-MB-231 cells assessed as mortality at 75 mg/kg, ip qd administered on day 14 for 5 days followed by compound readministration on day 27; type: organism-based; design: dose 75 mg/kg, route intraperitoneal; conditions: in vivo, 120 h; outline: as §1
[5] = test system: MDA-MB-231; experiment: Antitumor activity against human MDA-MB-231 cells xenografted in athymic nude mouse assessed as delay in tumor growth at 50 mg/kg, ip qd administered on day 14 for 5 days followed by compound readministration on day 27 measured on day 31 relative to control; type: functional; conditions: route intraperitoneal; outline: as §1
[6] = test system: MDA-MB-231; experiment: Antitumor activity against human MDA-MB-231 cells xenografted in athymic nude mouse assessed as tumor growth inhibition at 75 mg/kg, ip qd administered on day 14 for 5 days followed by compound readministration on day 27 measured on day 31 relative to control; type: functional; conditions: route intraperitoneal; outline: as §1
[7] = test system: Mus musculus; experiment: Toxicity in athymic nude mouse xenografted in human MDA-MB-231 cells assessed as body weight loss at 50 mg/kg, ip bid administered every other day started on day 14 followed by compound readministration every other day started on day 27 (reference value: 6.7%); type: organism-based; design: dose 50 mg/kg, route intraperitoneal; conditions: in vivo
[8] = test system: Mus musculus; experiment: Toxicity in athymic nude mouse xenografted in human MDA-MB-231 cells assessed as body weight loss at 75 mg/kg, ip qd administered every other day started on day 14 for 5 days followed by compound readministration on day 27 (reference value: 6.7%); type: organism-based; design: dose 75 mg/kg, route intraperitoneal; conditions: in vivo, 120 h
[9] = test system: Mus musculus; experiment: Toxicity in athymic nude mouse xenografted in human MDA-MB-231 cells assessed as body weight loss at 75 mg/kg, ip qd administered on day 14 for 5 days followed by compound readministration on day 27 (reference value: 6.7%); type: organism-based; design: dose 75 mg/kg, route intraperitoneal; conditions: in vivo, 120 h
[10] = test system: MDA-MB-231; experiment: Antitumor activity against human MDA-MB-231 cells xenografted in athymic nude mouse assessed as tumor free state at 75 mg/kg, ip qd administered on day 14 for 5 days followed by compound readministration on day 27 measured on day 41; type: functional, organism-based; design: dose 75 mg/kg
Outline: (§2)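 Female athymic nude mice carried sc MDA-MB-231T tumor fragments staged to about 125 mg. Compound was given ip as a solution in 10% DMSO in saline/Tween 80, with courses beginning day 14 and repeated from day 27. Groups had 8 animals, with 16 vehicle controls. Animals were scored as tumor-free on day 41.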

[11] = test system: MDA-MB-231; experiment: Antitumor activity against human MDA-MB-231 cells xenografted in athymic nude mouse assessed as tumor free state at 50 mg/kg, ip qd administered on day 14 for 5 days followed by compound readministration on day 27 measured on day 41; type: functional, organism-based; design: dose 50 mg/kg; outline: as §2
[12] = test system: PC-3; experiment: Cytotoxicity against human PC3 cells assessed as growth inhibition after 48 hrs by SRB assay; type: functional; conditions: PC-3, 48 h
[13] = test system: UO-31; experiment: Cytotoxicity against human UO31 cells assessed as growth inhibition after 48 hrs by SRB assay; type: functional; conditions: UO-31, 48 h
[14] = test system: RXF 393; experiment: Cytotoxicity against human RXF393 cells assessed as growth inhibition after 48 hrs by SRB assay; type: functional; conditions: RXF 393, 48 h
[15] = test system: A498; experiment: Cytotoxicity against human A498 cells assessed as growth inhibition after 48 hrs by SRB assay; type: functional; conditions: A498, 48 h
[16] = test system: OVCAR-3; experiment: Cytotoxicity against human OVCAR3 cells assessed as growth inhibition after 48 hrs by SRB assay; type: functional; conditions: OVCAR-3, 48 h
[17] = test system: IGROV-1; experiment: Cytotoxicity against human IGROV1 cells assessed as growth inhibition after 48 hrs by SRB assay; type: functional; conditions: IGROV-1, 48 h
[18] = test system: SK-MEL-28; experiment: Cytotoxicity against human SK-MEL-28 cells assessed as growth inhibition after 48 hrs by SRB assay; type: functional; conditions: SK-MEL-28, 48 h
[19] = test system: SK-MEL-2; experiment: Cytotoxicity against human SK-MEL-2 cells assessed as growth inhibition after 48 hrs by SRB assay; type: functional; conditions: SK-MEL-2, 48 h
[20] = test system: U-251; experiment: Cytotoxicity against human U251 cells assessed as growth inhibition after 48 hrs by SRB assay; type: functional; conditions: U-251, 48 h
[21] = test system: SW-620; experiment: Cytotoxicity against human SW620 cells assessed as growth inhibition after 48 hrs by SRB assay; type: functional; conditions: SW-620, 48 h
[22] = test system: NCI-H460; experiment: Cytotoxicity against human NCI-H460 cells assessed as growth inhibition after 48 hrs by SRB assay; type: functional; conditions: NCI-H460, 48 h
[23] = test system: NCI-H23; experiment: Cytotoxicity against human NCI-H23 cells assessed as growth inhibition after 48 hrs by SRB assay; type: functional; conditions: NCI-H23, 48 h
[24] = test system: HOP-92; experiment: Cytotoxicity against human HOP92 cells assessed as growth inhibition after 48 hrs by SRB assay; type: functional; conditions: HOP-92, 48 h
[25] = test system: RPMI-8226; experiment: Cytotoxicity against human RPMI8226 cells assessed as growth inhibition after 48 hrs by SRB assay; type: functional; conditions: RPMI-8226, 48 h
[26] = test system: HeLa; experiment: Antiproliferative activity against human HeLa cells after 48 hrs by SRB assay; type: functional, cell-based
Outline: (§3)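 Isogenic pairs: parental SK-OV-3 alongside its Pgp-overexpressing subline MDR-M6-6, and parental HeLa alongside βIII-tubulin-transfected HeLa. Antiproliferative IC50 measured by sulforhodamine B assay, averaged from at least three independent experiments ± SD. Relative resistance is the transduced-line IC50 divided by the parental-line IC50.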

[27] = test system: SK-OV-3; experiment: Antiproliferative activity against human SKOV3 cells after 48 hrs by SRB assay; type: functional, cell-based; conditions: SK-OV-3, 48 h; outline: as §3
[28] = Induction of microtubule depolymerization in rat A10 cells after 18 hrs by indirect immunofluorescence assay; type: cell-based
Outline: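 A-10 cells were exposed to vehicle or compound for 18 h, fixed, and microtubules were visualized by indirect immunofluorescence. EC50 is the concentration causing about 50% microtubule loss, from at least three independent experiments.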

[29] = Relative resistance, ratio of IC50 for M6-6 in human SKOV3 cells to IC50 for human SKOV3 cells; design: species or system SK-OV-3
Outline: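 SRB antiproliferative assay on isogenic pairs: parental SK-OV-3 vs Pgp-overexpressing SK-OV-3 MDR-M6-6, and parental HeLa vs βIII-tubulin-transfected HeLa. IC50 is the mean ± SD of at least three independent experiments. Relative resistance (Rr) is the IC50 of the transduced line divided by the IC50 of the parental line.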

For `COc1ccc(N(C)c2nc(C)nc3c2CCC3)cc1.Cl`, the LCK [1] was -1.5, the LCK [2] was -1.4 and the Activity [3] was “Non-toxic”. The Activity [4] was “Non-toxic”, the Activity [5] was 27% and the T/C [6] was 17%. The “%max” value [7] was 7.8%, the “%max” value [8] was 9% and the “%max” value [9] was 7.9%. For the same molecule, the Activity [10] was “Active”, the Activity [11] was “Active” and the GI50 [12] was < 10 nM. The GI50 [13] was 46.1 nM, the GI50 [14] was < 10 nM and the GI50 [15] was < 10 nM. The GI50 [16] was < 10 nM, the GI50 [17] was 12.8 nM and the GI50 [18] was < 10 nM. For the same molecule, the GI50 [19] was 11.9 nM, the GI50 [20] was < 10 nM and the GI50 [21] was < 10 nM. For the same molecule, the GI50 [22] was 10.3 nM, the GI50 [23] was 22.3 nM and the GI50 [24] was 16 nM. It also gave a GI50 [25] of 14.3 nM, an IC50 [26] of 9.3 nM and an IC50 [27] of 11.3 nM. The EC50 [28] was 25.9 nM.
For `COc1ccc(N(C)c2nc(C)nc3c2CC(C)C3)cc1.Cl` (racemic), the GI50 [12] was 14.6 nM, the GI50 [13] was 13.4 nM and the GI50 [14] was < 10 nM. The GI50 [15] was < 10 nM, the GI50 [16] was < 10 nM and the GI50 [17] was 11 nM. For the same molecule, the GI50 [18] was < 10 nM, the GI50 [19] was 33.1 nM and the GI50 [20] was 12.5 nM. The GI50 [21] was < 10 nM, the GI50 [22] was 23.4 nM and the GI50 [23] was 16.4 nM. For the same molecule, the GI50 [24] was 55.4 nM, the GI50 [25] was 15.7 nM and the “Ratio IC50” value [29] was 1.2. For the same molecule, the IC50 [27] was 38.6 nM and the EC50 [28] was 56 nM.

Reference: ChEMBL document CHEMBL2424583, “Structure-activity relationship and in vitro and in vivo evaluation of the potent cytotoxic anti-microtubule agent N-(4-methoxyphenyl)-N,2,6-trimethyl-6,7-dihydro-5H-cyclopenta[d]pyrimidin-4-aminium chloride and its analogues as antitumor agents” (J Med Chem, 2013)
